ChEMBL document CHEMBL4340542, “Design, synthesis and biological evaluation of 4-aniline-thieno[2,3-d]pyrimidine derivatives as MNK1 inhibitors against renal cell carcinoma and nasopharyngeal carcinoma” (Bioorg Med Chem, 2019)
One block for each compound: values may come before it. The source made the active and inactive calls. No cut-off for these calls is given here.

Legend:
Homo sapiens = species on record: Homo sapiens; assay: Cytotoxicity against human HNE1 cells assessed as decrease in cell viability incubated for 24 hrs by MTT assay; assay type: functional, cell-based
How it was run: (§1)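 IC50 from an 8–10 point concentration gradient by MTT assay. Panel covers renal cell carcinoma and nasopharyngeal carcinoma lines. Values are mean ± SD, n = 3.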

SUNE1 [1] = assay: Cytotoxicity against human SUNE1 cells assessed as decrease in cell viability incubated for 24 hrs by MTT assay; assay type: functional, cell-based; how it was run: as §1
CNE-2 = assay: Cytotoxicity against human CNE2 cells assessed as decrease in cell viability incubated for 24 hrs by MTT assay; assay type: functional, cell-based; how it was run: as §1
[2] = target: T1, MAP kinase-interacting serine/threonine-protein kinase 1 (Homo sapiens, UniProt Q9BUB5); assay: Inhibition of human MNK1 using CREBtide substrate by gamma-[32P]-ATP competitive inhibition assay
How it was run: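 Run as the Eurofins KinaseProfiler radiometric assay, competitive with γ-[32P]-ATP. IC50 taken as the mean of independent experiments; the footnote gives two.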
Target sequence in this assay (Q9BUB5 whole entry): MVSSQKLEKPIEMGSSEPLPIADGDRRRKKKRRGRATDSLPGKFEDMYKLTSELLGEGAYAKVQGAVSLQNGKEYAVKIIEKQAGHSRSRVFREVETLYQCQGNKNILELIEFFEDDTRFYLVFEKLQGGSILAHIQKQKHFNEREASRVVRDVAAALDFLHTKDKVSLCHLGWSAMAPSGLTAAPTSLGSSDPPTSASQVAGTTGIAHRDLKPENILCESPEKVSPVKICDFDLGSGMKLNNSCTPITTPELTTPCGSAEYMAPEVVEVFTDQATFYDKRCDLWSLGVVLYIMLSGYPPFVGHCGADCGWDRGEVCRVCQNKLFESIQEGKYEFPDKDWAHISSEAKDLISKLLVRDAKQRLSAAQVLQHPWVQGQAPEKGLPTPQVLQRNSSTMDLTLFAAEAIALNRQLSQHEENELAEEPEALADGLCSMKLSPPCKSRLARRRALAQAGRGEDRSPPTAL

CNE = assay: Cytotoxicity against human CNE1 cells assessed as decrease in cell viability incubated for 24 hrs by MTT assay; assay type: functional, cell-based; how it was run: as §1
A498 = assay: Cytotoxicity against human A498 cells assessed as decrease in cell viability incubated for 24 hrs by MTT assay; assay type: functional, cell-based; how it was run: as §1
CAKI-1 = assay: Cytotoxicity against human Caki1 cells assessed as decrease in cell viability incubated for 24 hrs by MTT assay; assay type: functional, cell-based; how it was run: as §1
786-0 [3] = assay: Cytotoxicity against human 786-O cells assessed as decrease in cell viability incubated for 24 hrs by MTT assay; assay type: functional, cell-based; how it was run: as §1
SUNE1 [4] = assay: Induction of apoptosis in human SUNE1 cells assessed as early apoptotic cells at 1 uM incubated for 24 hrs by Annexin-V/propidium iodide staining based flow cytometric method (reference value: 1.03%); assay type: functional
SUNE1 [5] = assay: Induction of apoptosis in human SUNE1 cells assessed as late apoptotic cells at 5 uM incubated for 24 hrs by Annexin-V/propidium iodide staining based flow cytometric method (reference value: 4.11%); assay type: functional
786-0 [6] = assay: Induction of apoptosis in human 786-O cells assessed as necrotic cells at 5 uM incubated for 24 hrs by Annexin-V/propidium iodide staining based flow cytometric method (reference value: 0.83%); assay type: functional
[7] = target: T1, MAP kinase-interacting serine/threonine-protein kinase 1; assay: Inhibition of MNK1 in human 786-O cells assessed as decrease in eIF4E phosphorylation at 1 uM incubated for 24 hrs by Western blot analysis relative to control; assay type: cell-based
How it was run: (§2)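 Cells treated 24 h at 1 µM. The test compound was also given 6 h. Cells harvested, trypsinised and washed twice in cold PBS, then lysed in RIPA buffer on ice and sonicated. Lysate centrifuged cold at 10000 g for 30 min. Supernatant protein quantified, run on SDS-PAGE, transferred to PVDF and probed for ERK1/2, pERK1/2, MNK1, eIF4E and p-eIF4E.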
Target sequence in this assay (Q9BUB5 whole entry, looked up): as the sequence (Q9BUB5 whole entry) above

SUNE1 [8] = assay: Induction of apoptosis in human SUNE1 cells incubated for 24 hrs by Annexin-V/propidium iodide staining based flow cytometric method (reference value: 93.79%); assay type: functional, cell-based
786-0 [9] = assay: Effect on total MNK1 protein expression in human 786-O cells incubated for 24 hrs by Western blot analysis relative to control; assay type: cell-based; settings: 786-0, 24 h; how it was run: as §2
SUNE1 [10] = assay: Effect on total MNK1 protein expression in human SUNE1 cells incubated for 24 hrs by Western blot analysis relative to control; assay type: ADME, cell-based; settings: sune1, 24 h; how it was run: as §2
786-0 [11] = assay: Induction of apoptosis in human 786-O cells assessed as viable cells at 5 uM incubated for 24 hrs by Annexin-V/propidium iodide staining based flow cytometric method (reference value: 93.63%); assay type: functional; settings: 786-0, 24 h, read-out: Activity
786-0 [12] = assay: Induction of apoptosis in human 786-O cells incubated for 24 hrs by Annexin-V/propidium iodide staining based flow cytometric method; assay type: functional, cell-based
[13] = target: T2, Mitogen-activated protein kinase; ERK1/ERK2 (Homo sapiens) (UniProt P27361+P28482); assay: Inhibition of ERK1/2 phosphorylation in human 786-O cells at 1 uM incubated for 24 hrs by Western blot analysis relative to control; assay type: cell-based; how it was run: as §2
T2 sequence (P27361 whole entry, looked up): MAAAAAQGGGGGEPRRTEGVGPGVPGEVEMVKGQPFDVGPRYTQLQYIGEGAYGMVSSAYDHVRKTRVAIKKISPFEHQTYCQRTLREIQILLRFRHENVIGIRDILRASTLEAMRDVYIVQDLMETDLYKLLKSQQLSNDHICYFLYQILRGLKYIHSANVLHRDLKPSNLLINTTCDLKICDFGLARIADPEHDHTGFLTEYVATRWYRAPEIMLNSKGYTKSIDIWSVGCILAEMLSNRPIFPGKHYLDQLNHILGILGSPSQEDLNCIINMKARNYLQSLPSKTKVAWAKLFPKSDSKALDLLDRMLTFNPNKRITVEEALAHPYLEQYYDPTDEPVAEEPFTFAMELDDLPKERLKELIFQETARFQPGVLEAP
T2 sequence (P28482 whole entry, looked up): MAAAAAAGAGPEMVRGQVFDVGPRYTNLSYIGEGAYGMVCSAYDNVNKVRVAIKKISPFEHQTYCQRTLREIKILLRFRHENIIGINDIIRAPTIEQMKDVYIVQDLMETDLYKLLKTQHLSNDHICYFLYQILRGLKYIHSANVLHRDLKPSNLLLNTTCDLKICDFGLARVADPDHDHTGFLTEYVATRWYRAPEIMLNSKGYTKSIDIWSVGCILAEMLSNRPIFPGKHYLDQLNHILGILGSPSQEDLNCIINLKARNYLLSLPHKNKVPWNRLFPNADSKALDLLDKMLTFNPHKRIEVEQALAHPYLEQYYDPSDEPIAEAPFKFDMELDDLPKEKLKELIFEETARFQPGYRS

SUNE1 [14] = assay: Effect on total eIF4E protein expression in human SUNE1 cells incubated for 24 hrs by Western blot analysis relative to control; assay type: ADME, cell-based; settings: sune1, 24 h; how it was run: as §2
786-0 [15] = assay: Induction of apoptosis in human 786-O cells assessed as viable cells at 1 uM incubated for 24 hrs by Annexin-V/propidium iodide staining based flow cytometric method (reference value: 93.63%); assay type: functional; settings: 786-0, 24 h, read-out: Activity
786-0 [16] = assay: Induction of apoptosis in human 786-O cells assessed as late apoptotic cells at 1 uM incubated for 24 hrs by Annexin-V/propidium iodide staining based flow cytometric method (reference value: 3.80%); assay type: functional
SUNE1 [17] = assay: Induction of apoptosis in human SUNE1 cells assessed as late apoptotic cells at 1 uM incubated for 24 hrs by Annexin-V/propidium iodide staining based flow cytometric method (reference value: 4.11%); assay type: functional
786-0 [18] = assay: Induction of apoptosis in human 786-O cells assessed as early apoptotic cells at 5 uM incubated for 24 hrs by Annexin-V/propidium iodide staining based flow cytometric method (reference value: 1.74%); assay type: functional
786-0 [19] = assay: Effect on total ERK1/2 protein expression in human 786-O cells incubated for 24 hrs by Western blot analysis relative to control; assay type: cell-based; settings: 786-0, 24 h; how it was run: as §2
SUNE1 [20] = assay: Induction of apoptosis in human SUNE1 cells assessed as early apoptotic cells at 5 uM incubated for 24 hrs by Annexin-V/propidium iodide staining based flow cytometric method (reference value: 1.03%); assay type: functional
SUNE1 [21] = assay: Effect on total ERK1/2 protein expression in human SUNE1 cells incubated for 24 hrs by Western blot analysis relative to control; assay type: ADME, cell-based; settings: sune1, 24 h; how it was run: as §2
786-0 [22] = assay: Induction of apoptosis in human 786-O cells assessed as necrotic cells at 1 uM incubated for 24 hrs by Annexin-V/propidium iodide staining based flow cytometric method (reference value: 0.83%); assay type: functional
SUNE1 [23] = assay: Induction of apoptosis in human SUNE1 cells assessed as viable cells at 5 uM incubated for 24 hrs by Annexin-V/propidium iodide staining based flow cytometric method (reference value: 93.79%); assay type: functional; settings: SUNE1, 24 h, read-out: Activity
786-0 [24] = assay: Induction of apoptosis in human 786-O cells assessed as early apoptotic cells at 1 uM incubated for 24 hrs by Annexin-V/propidium iodide staining based flow cytometric method (reference value: 1.74%); assay type: functional
786-0 [25] = assay: Effect on total eIF4E protein expression in human 786-O cells incubated for 24 hrs by Western blot analysis relative to control; assay type: cell-based; settings: 786-0, 24 h; how it was run: as §2
786-0 [26] = assay: Induction of apoptosis in human 786-O cells assessed as late apoptotic cells at 5 uM incubated for 24 hrs by Annexin-V/propidium iodide staining based flow cytometric method (reference value: 3.80%); assay type: functional
SUNE1 [27] = assay: Induction of apoptosis in human SUNE1 cells assessed as viable cells at 1 uM incubated for 24 hrs by Annexin-V/propidium iodide staining based flow cytometric method (reference value: 93.79%); assay type: functional; settings: SUNE1, 24 h, read-out: Activity
[28] = target: T2, Mitogen-activated protein kinase; ERK1/ERK2 (Homo sapiens); assay: Inhibition of ERK1/2 phosphorylation in human SUNE1 cells at 1 uM incubated for 24 hrs by Western blot analysis relative to control; assay type: cell-based; how it was run: as §2
SUNE1 [29] = assay: Induction of apoptosis in human SUNE1 cells assessed as necrotic cells at 1 uM incubated for 24 hrs by Annexin-V/propidium iodide staining based flow cytometric method (reference value: 1.07%); assay type: functional
SUNE1 [30] = assay: Induction of apoptosis in human SUNE1 cells assessed as necrotic cells at 5 uM incubated for 24 hrs by Annexin-V/propidium iodide staining based flow cytometric method (reference value: 1.07%); assay type: functional

- IC50 [2]: 1070 nM
Compound: COc1ccc(S(=O)(=O)N2CCc3c(sc4ncnc(Nc5ccc(Br)cc5)c34)C2)cc1
- Activity (Homo sapiens): Active
- Activity (SUNE1 [1]): Active
- Activity (CNE-2): Active
- Activity (CNE): Active
- Activity (A498): Active
- Activity (CAKI-1): Active
- Activity (786-0 [3]): Active

- inhibition [7]: Dose-dependent effect
- inhibition [13]: inactive
- IC50 [2]: 650 nM
- inhibition [28]: inactive
Compound: COc1ccc(S(=O)(=O)N2CCc3c(sc4ncnc(Nc5ccc(F)cc5OC)c34)C2)cc1
- Activity (SUNE1 [4]): 34.6%
- Activity (Homo sapiens): Active
- Activity (SUNE1 [5]): 10.61%
- Activity (786-0 [6]): 7.88%
- Activity (SUNE1 [8]): Dose-dependent effect
- Activity (786-0 [9]): Non-Toxic
- Activity (SUNE1 [10]): Non-Toxic
- viability at 5 µM (786-0 [11]): 42.9%
- Activity (SUNE1 [1]): Active
- Activity (786-0 [12]): Dose-dependent effect
- Activity (SUNE1 [14]): Non-Toxic
- viability at 1 µM (786-0 [15]): 68.9%
- Activity (CNE-2): Active
- Activity (786-0 [16]): 8.5%
- Activity (SUNE1 [17]): 18.18%
- Activity (786-0 [18]): 37.44%
- Activity (786-0 [19]): Non-Toxic
- Activity (CNE): Active
- Activity (SUNE1 [20]): 49.87%
- Activity (A498): Active
- Activity (CAKI-1): Active
- Activity (SUNE1 [21]): Non-Toxic
- Activity (786-0 [22]): 4.64%
- viability at 5 µM (SUNE1 [23]): 35.9%
- Activity (786-0 [24]): 17.94%
- Activity (786-0 [25]): Non-Toxic
- Activity (786-0 [26]): 11.79%
- viability at 1 µM (SUNE1 [27]): 36.6%
- Activity (786-0 [3]): Active
- Activity (SUNE1 [29]): 10.6%
- Activity (SUNE1 [30]): 3.52%

- IC50 [2]: 830 nM
Compound: COc1ccc(S(=O)(=O)N2CCc3c(sc4ncnc(Nc5ccc(F)cc5F)c34)C2)cc1
- Activity (Homo sapiens): Active
- Activity (SUNE1 [1]): Active
- Activity (CNE-2): Active
- Activity (CNE): Active
- Activity (A498): Active
- Activity (CAKI-1): Active
- Activity (786-0 [3]): Active

- IC50 [2]: 1000 nM
Compound: COc1ccc(S(=O)(=O)N2CCc3c(sc4ncnc(Nc5ccc(F)cc5Br)c34)C2)cc1
- Activity (Homo sapiens): Active
- Activity (SUNE1 [1]): Active
- Activity (CNE-2): Active
- Activity (CNE): Active
- Activity (A498): Active
- Activity (CAKI-1): Active
- Activity (786-0 [3]): Active

- IC50 [2]: 1150 nM
Compound: COc1ccc(S(=O)(=O)N2CCc3c(sc4ncnc(Nc5ccc(Cl)cc5F)c34)C2)cc1
- Activity (Homo sapiens): Active
- Activity (SUNE1 [1]): Active
- Activity (CNE-2): Active
- Activity (CNE): Active
- Activity (A498): Active
- Activity (CAKI-1): Active
- Activity (786-0 [3]): Active

- IC50 [2]: 1120 nM
Compound: Fc1ccc(Nc2ncnc3sc4c(c23)CCN(Cc2ccccc2)C4)c(Br)c1

- IC50 [2]: 1000 nM
Compound: COc1cc(F)ccc1Nc1ncnc2sc3c(c12)CCN(Cc1ccccc1)C3

- IC50 [2]: 1470 nM
Compound: CN1CCc2c(sc3ncnc(Nc4ccc(F)cc4Br)c23)C1

- IC50 [2]: 1650 nM
Compound: Cc1ccc(Nc2ncnc3sc4c(c23)CCN(C)C4)c(Br)c1

- IC50 [2]: 1810 nM
Compound: CC(C)(C)OC(=O)N1CCc2c(sc3ncnc(Nc4ccc(Br)cc4)c23)C1
